The text below walks through data of ChEMBL document CHEMBL3421540, “Ensemble-based virtual screening for cannabinoid-like potentiators of the human glycine receptor α1 for the treatment of pain” (J Med Chem, 2015).

Holding throughout (type): cell-based
Experiment [1] deals with T1, Glycine receptor subunit alpha-1 (Homo sapiens, UniProt P23415).
T1 sequence (P23415 whole entry): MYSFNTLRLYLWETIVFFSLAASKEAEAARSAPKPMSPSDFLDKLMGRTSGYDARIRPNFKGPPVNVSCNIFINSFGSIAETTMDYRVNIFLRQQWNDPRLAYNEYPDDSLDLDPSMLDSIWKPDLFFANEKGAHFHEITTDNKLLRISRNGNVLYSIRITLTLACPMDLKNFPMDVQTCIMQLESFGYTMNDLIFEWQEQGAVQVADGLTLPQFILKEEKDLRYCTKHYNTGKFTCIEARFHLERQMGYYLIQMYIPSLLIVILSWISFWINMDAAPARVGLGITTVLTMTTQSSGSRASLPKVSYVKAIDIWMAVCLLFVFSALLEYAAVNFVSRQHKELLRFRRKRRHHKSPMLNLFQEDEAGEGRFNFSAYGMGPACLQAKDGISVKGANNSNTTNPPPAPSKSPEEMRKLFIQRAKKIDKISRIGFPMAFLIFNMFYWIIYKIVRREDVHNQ
In words: Potentiation of human GlyR-alpha1 expressed in Xenopus laevis oocytes assessed as induction of glycine-activated currents after 1 to 4 days by two-electrode voltage clamp assay. In short, it runs like this: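 hGlyR-α1 RNA (25−50 ng) injected into stage 5−6 Xenopus oocytes, held at 17 °C in modified Barth's solution. Recorded 1−4 days later by two-electrode voltage clamp at −60 mV in 96 mM NaCl, 2 mM KCl, 1.8 mM CaCl2, 1 mM MgCl2, 5 mM HEPES, pH 7.0. Compounds coapplied with glycine at EC5, up to 10 μM. EC50 values also derived.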

Experiment [2] addresses Neuronal acetylcholine receptor subunit alpha-7 (Homo sapiens) (UniProt P36544). In words: Modulation of human alpha7 nAChR expressed in Xenopus laevis oocytes assessed as effect on acetylcholine-induced currents at 10 uM after 1 to 4 days by two-electrode voltage clamp assay relative to control. In short, it runs like this: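 α7 nAChR RNA (25−50 ng) injected into stage 5−6 Xenopus oocytes, kept at 17 °C in modified Barth's solution. Two-electrode voltage clamp at −60 mV, 1−4 days post-injection. Bath: 96 mM NaCl, 2 mM KCl, 1.8 mM CaCl2, 1 mM MgCl2, 5 mM HEPES, pH 7.0. Compound coapplied with acetylcholine at EC50, used because of fast desensitization.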

For experiment [3], the target named is T2, Glycine receptor subunit alpha-1 (Homo sapiens) (UniProt P23415).
T2 sequence (whole entry): T1 sequence (P23415 whole entry)
Put plainly: Potentiation of human GlyR-alpha1 expressed in Xenopus laevis oocytes assessed as induction of glycine-activated currents at 1 uM after 1 to 4 days by two-electrode voltage clamp assay relative to control. In short, it runs like this:
(§1)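 RNA for hGlyR-α1 (25−50 ng) injected into stage 5−6 Xenopus laevis oocytes held at 17 °C in modified Barth's solution; two-electrode voltage clamp 1−4 days post-injection at −60 mV holding potential. Bath: 96 mM NaCl, 2 mM KCl, 1.8 mM CaCl2, 1 mM MgCl2, 5 mM HEPES, pH 7.0. Compound coapplied with glycine at EC5; potentiation of current scored.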

Experiment [4] addresses T2, Glycine receptor subunit alpha-1 (Homo sapiens). Put plainly: Potentiation of human GlyR-alpha1 expressed in Xenopus laevis oocytes assessed as induction of glycine-activated currents at 10 uM after 1 to 4 days by two-electrode voltage clamp assay relative to control. In short, it runs like this:
as §1

Active and inactive are the calls of the source. The rule behind the calls is not given here.

Sequence of Neuronal acetylcholine receptor subunit alpha-7 (Homo sapiens) (P36544 whole entry): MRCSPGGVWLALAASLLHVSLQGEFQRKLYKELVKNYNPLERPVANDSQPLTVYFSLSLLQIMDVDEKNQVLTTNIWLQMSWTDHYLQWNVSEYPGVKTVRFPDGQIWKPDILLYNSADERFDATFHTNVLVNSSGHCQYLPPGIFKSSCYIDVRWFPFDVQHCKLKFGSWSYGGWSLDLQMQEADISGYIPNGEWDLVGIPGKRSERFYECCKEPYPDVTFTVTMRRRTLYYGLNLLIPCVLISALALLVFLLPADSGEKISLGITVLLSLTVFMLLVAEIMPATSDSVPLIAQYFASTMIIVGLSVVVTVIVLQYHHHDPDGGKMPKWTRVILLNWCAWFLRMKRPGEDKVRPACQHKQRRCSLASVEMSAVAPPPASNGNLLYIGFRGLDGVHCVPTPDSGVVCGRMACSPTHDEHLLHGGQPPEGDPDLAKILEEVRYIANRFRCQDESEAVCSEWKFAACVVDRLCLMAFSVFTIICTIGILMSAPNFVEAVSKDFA

`Cc1nc2n(c(=O)c1CCN1CCC(c3noc4cc(F)ccc34)CC1)CCCC2` [RISPERIDONE]: the EC50 in experiment [1] was found to be 0.32 µM. Also, the outcome in experiment [2] was inactive. Besides, in experiment [3], the Activity came to 180%. Also, in experiment [4], the %max turned out to be 190%.
The like results for `COc1ccc(-c2ccc3cc(C(=O)O)ccc3c2)cc1C12CC3CC(CC(C3)C1)C2` were, in that order, 1.3 µM, “inactive”, 172% and 260%.
The like results for `C=C1CC[C@H](O)C/C1=C/C=C1\CCC[C@]2(C)[C@@H]([C@H](C)CCCC(C)C)CC[C@@H]12` [CHOLECALCIFEROL] were, in that order, 0.4 µM, “inactive”, 216% and 220%.
The like results for `C[C@@H](NCCCc1cccc(C(F)(F)F)c1)c1cccc2ccccc12` were, in that order, 0.32 µM, “inactive”, 182% and 210%.
With `COc1cc(OC)c(NC(=O)Nc2cc(C)on2)cc1Cl`, in experiment [3], the Activity is 102%. Further, the %max in experiment [4] worked out at 103%.
With `CCCc1nc2c(C)cc(-c3nc4ccccc4n3C)cc2n1Cc1ccc(-c2ccccc2C(=O)O)cc1`, the EC50 in experiment [1] came to 3.2 µM. The Activity in experiment [3] came to 120%. In experiment [4], the %max is 210%.
`CC1=C(CC(=O)O)c2cc(F)ccc2/C1=C\c1ccc([S+](C)[O-])cc1` (centres undefined): the EC50 in experiment [1] was 0.38 µM. The outcome in experiment [2] was inactive.
`O=c1[nH]c2ccccc2n1C1CCN(CCCC(c2ccc(F)cc2)c2ccc(F)cc2)CC1` [PIMOZIDE]: in experiment [1], the EC50 was 1.7 µM. Further, the outcome in experiment [2] was inactive. Besides, in experiment [3], the Activity turned out to be 219%. In addition, the %max in experiment [4] turned out to be 510%.
Turning to `O=C1NCN(c2ccccc2)C12CCN(CCCC(c1ccc(F)cc1)c1ccc(F)cc1)CC2`, the EC50 in experiment [1] came to 1.2 µM.
Turning to `OC(c1cc(C(F)(F)F)nc2c(C(F)(F)F)cccc12)C1CCCCN1` (centres undefined) [MEFLOQUINE], in experiment [1], the EC50 came out at 2.5 µM. Moreover, the Activity in experiment [3] came to 126%. Further, the %max in experiment [4] came to 220%.
Turning to `CCCCCc1cc(O)c2c(c1)OC(C)(C)[C@@H]1CCC(C)=C[C@@H]21` [DRONABINOL], the half-maximal effective concentration (EC50) in experiment [1] is 1.3 µM. Further, in experiment [3], the Activity came out at 162%. In experiment [4], the %max is 260%.
For `CNC(=O)c1cc(Oc2ccc(NC(=O)Nc3ccc(Cl)c(C(F)(F)F)c3)c(F)c2)ccn1` [REGORAFENIB], the EC50 in experiment [1] was determined as 1.8 µM. In experiment [3], the Activity is 116%. For the same compound, the %max in experiment [4] is 200%.
The like results for `COc1ccc(CCN2CCC(Nc3nc4ccccc4n3Cc3ccc(F)cc3)CC2)cc1` [ASTEMIZOLE] were, in that order, 4.2 µM, 122% and 280%.
In the case of `C[C@]12C=CC(=O)N[C@@H]1CC[C@@H]1[C@@H]2CC[C@]2(C)[C@@H](C(=O)Nc3cc(C(F)(F)F)ccc3C(F)(F)F)CC[C@@H]12` [DUTASTERIDE], the EC50 in experiment [1] worked out at 0.33 µM. Moreover, the outcome in experiment [2] was inactive.
Take `Cc1nc2c([nH]1)-c1ccccc1N(C(=O)c1ccc(NC(=O)c3ccccc3-c3ccccc3)cc1)CC2`: in experiment [3], the Activity came to 106%. Besides, the %max in experiment [4] stood at 107%.
